Results from ChEMBL document CHEMBL1649522, “Effect of rifampin, a potent inducer of drug-metabolizing enzymes, on the pharmacokinetics of raltegravir” (Antimicrob Agents Chemother, 2009).

Key:
Format in all cases: ADME, organism-based
[1] = Cmin in healthy human at […], po BID for 14 days after 12 hrs in presence of […], po rifampin; details: in vivo, read-out: Cmin
Procedure, shortened: (§1)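 Same subjects given raltegravir 800 mg orally every 12 h plus rifampin 600 mg orally once daily for 14 days. A light meal was taken 2 h before the day 14 morning dose. Plasma sampled 0–12 h postdose and assayed by HPLC-MS/MS. AUC0-12 by linear-up/log-down trapezoidal rule. Cmax, Tmax and C12 read directly.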

[2] = AUC(0 to 12 hrs) in healthy human at […], po BID for 4 days; parameters: time < 12 hr, route oral; details: plasma
Procedure, shortened: (§2)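 Healthy male and female subjects given raltegravir 400 mg orally every 12 h for 4 days. A light meal was taken 2 h before the day 4 morning dose. Plasma sampled 0–12 h after that dose and assayed by HPLC-MS/MS (LLOQ 2 ng/ml). AUC0-12 by linear-up/log-down trapezoidal rule. Cmax, Tmax and nominal 12 h C12 read from the data.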

[3] = Tmax in healthy human at […], po BID for 14 days in presence of […], po rifampin; details: in vivo; procedure, shortened: as §1
[4] = Cmin in healthy human at […], po administered as single dose after 12 hrs; parameters: route oral; details: in vivo, read-out: Cmin
Procedure, shortened: (§3)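 Healthy male and female subjects (n=9), fasted 8 h before and 4 h after a single oral 400 mg raltegravir dose. Plasma sampled 0–48 h postdose and measured by liquid-liquid extraction then reverse-phase HPLC-MS/MS (LLOQ 2 ng/ml). AUC0-∞ from a biexponential fit plus linear/log trapezoidal rule. Cmax and Tmax read from the data. C12 taken at the nominal 12 h sample.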

[5] = AUC (0 to infinity) in healthy human at […], po administered as single dose in presence of […], po rifampin; parameters: route oral, time infinity; details: plasma
Procedure, shortened: (§4)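 Same subjects after a washout of at least 4 days, given rifampin 600 mg orally once daily for 15 days. On day 14, a single fasted oral 400 mg raltegravir dose was given with rifampin. Plasma sampled 0–48 h postdose and assayed by HPLC-MS/MS. AUC0-∞ by biexponential fit plus trapezoidal rule. Cmax, Tmax and nominal 12 h C12 read directly.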

[6] = Primary phase half life in healthy human at […], po administered as single dose; parameters: route oral; details: in vivo
Procedure, shortened: (§5)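 Study 1: open-label two-period fixed-sequence design in healthy adults (nine completed). A single 400 mg oral dose was given fasted (8 h before, 4 h after), then after at least 4 days washout, 600 mg rifampin orally once daily for 15 days, with 400 mg raltegravir given on day 14. Plasma sampled 0–48 h; LC-MS/MS (LLOQ 2 ng/ml). Biexponential fit weighted 1/(predicted concentration)²; t1/2 = ln(2)/α or β.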

[7] = Cmax in healthy human at […], po administered as single dose in presence of […], po rifampin; parameters: route oral; details: in vivo; procedure, shortened: as §4
[8] = AUC(0 to 12 hrs) in healthy human at […], po BID for 14 days in presence of […], po rifampin; parameters: time < 12 hr, route oral; details: plasma; procedure, shortened: as §1
[9] = Tmax in healthy human at […], po administered as single dose in presence of […], po rifampin; details: in vivo; procedure, shortened: as §4
[10] = Terminal half life in healthy human at […], po administered as single dose in presence of […], po rifampin; details: in vivo, read-out: beta t1/2 (converted); procedure, shortened: as §5
[11] = AUC (0 to infinity) in healthy human at […], po administered as single dose; parameters: time infinity, route oral; details: plasma; procedure, shortened: as §3
[12] = Cmax in healthy human at […], po BID for 14 days in presence of […], po rifampin; parameters: route oral; details: in vivo; procedure, shortened: as §1
[13] = Cmax in healthy human at […], po administered as single dose; parameters: route oral; details: in vivo; procedure, shortened: as §3
[14] = Terminal half life in healthy human at […], po administered as single dose; parameters: route oral; details: in vivo, read-out: beta t1/2 (converted); procedure, shortened: as §5
[15] = Cmin in healthy human at […], po administered as single dose after 12 hrs in presence of […], po rifampin; details: in vivo, read-out: Cmin; procedure, shortened: as §4
[16] = Primary phase half life in healthy human at […], po administered as single dose in presence of […], po rifampin; details: in vivo; procedure, shortened: as §5
[17] = Cmin in healthy human at […], po BID for 4 days after 12 hrs; parameters: route oral; details: in vivo, read-out: Cmin; procedure, shortened: as §2

## Cc1nnc(C(=O)NC(C)(C)c2nc(C(=O)NCc3ccc(F)cc3)c(O)c(=O)n2C)o1 [RALTEGRAVIR]
[1]
  concentration at 12 h: 43.5 nM
[2]
  AUC at 12 h: 4.61 µM·h
[3]
  Tmax: 1.75 h
[4]
  concentration at 12 h: 92.1 nM
[5]
  AUC(0-inf): 16.5 µM·h
[6]
  half-life: 1.07 h
[7]
  Cmax: 5340 nM
[8]
  AUC at 12 h: 5.85 µM·h
[9]
  Tmax: 3 h
[10]
  half-life: 9.6 h
[11]
  AUC(0-inf): 27.6 µM·h
[12]
  Cmax: 1950 nM
[13]
  Cmax: 8610 nM
[14]
  half-life: 8.5 h
[15]
  concentration at 12 h: 36.3 nM
[16]
  half-life: 0.93 h
[17]
  concentration at 12 h: 92.5 nM
